Laboratory results taken from ChEMBL document CHEMBL1933044.
Calls of active or inactive are those of the source. No cut-off for these calls is given here.

What was measured:
Reovirus sp. = test: Antiviral activity against Reovirus 1 assessed as inhibition of viral replication; assay type: functional, organism-based
Outline: (§1)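 Cell culture virus assays. Inhibition of virus replication and compound cytotoxicity were scored by microscopic examination and confirmed by a colorimetric MTS cell viability assay. Selectivity index is the ratio of cytotoxic to antiviral concentration.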

Sindbis virus = test: Antiviral activity against Sindbis virus assessed as inhibition of viral replication; assay type: functional, organism-based; outline: as §1
[1] = system: Respiratory syncytial virus; test: Antiviral activity against RSV assessed as inhibition of viral replication; assay type: functional, organism-based; outline: as §1
Punta Toro virus = test: Antiviral activity against Punta Toro virus assessed as inhibition of viral replication; assay type: functional, organism-based; outline: as §1
[2] = Antagonist activity at NMDAR in rat cerebellar granule neurons assessed as inhibition of NMDA-induced calcium flux after 5 mins using FURA-2AM in presence of glycine; assay type: functional
Outline: (§2)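 Primary cerebellar granule neuron cultures grown on poly-L-lysine-coated glass coverslips and used after 7-14 days in vitro. Intracellular calcium recorded in real time over 1200 s. Cells were stimulated with NMDA or glutamate (100 μM, with 10 μM glycine), then given increasing cumulative compound concentrations. Percent inhibition at each concentration was fitted by non-linear regression (variable slope). At least three experiments on three culture batches.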

Human alphaherpesvirus 1 = test: Antiviral activity against HSV1 assessed as inhibition of viral replication; assay type: functional, organism-based; outline: as §1
Human alphaherpesvirus 2 = test: Antiviral activity against HSV2 assessed as inhibition of viral replication; assay type: functional, organism-based; outline: as §1
Vaccinia virus = test: Antiviral activity against Vaccinia virus assessed as inhibition of viral replication; assay type: functional, organism-based; settings: Orthopoxvirus vaccinia; outline: as §1
Trypanosoma brucei [3] = test: Antitrypanosomal activity against bloodstream form of Trypanosoma brucei 427 after 48 hrs by hemocytometer analysis; assay type: functional, organism-based; settings: Trypanosoma brucei, 427, 48 h
[4] = target: Matrix protein 2 (Influenza A virus) (UniProt P06821); test: Inhibition of Influenza A virus (A/Puerto Rico/8/1934(H1N1)) M2 channel expressed in Xenopus oocytes at 100 uM by two-electrode voltage clamp assay; assay type: cell-based; settings: Oocyte
Sequence of Matrix protein 2 (Influenza A virus) (P06821 whole entry): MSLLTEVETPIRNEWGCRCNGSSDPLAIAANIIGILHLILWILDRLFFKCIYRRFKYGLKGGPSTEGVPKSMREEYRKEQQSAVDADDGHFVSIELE

Feline coronavirus = test: Antiviral activity against Feline coronavirus assessed as inhibition of viral replication; assay type: functional, organism-based; outline: as §1
Coxsackievirus B4 = test: Antiviral activity against Coxsackievirus B4 assessed as inhibition of viral replication; assay type: functional, organism-based; outline: as §1
Human respirovirus 3 = test: Antiviral activity against Parainfluenza-3 virus assessed as inhibition of viral replication; assay type: functional, organism-based; outline: as §1
[5] = Antagonist activity at NMDAR in rat cerebellar granule neurons assessed as inhibition of glutamate-induced calcium flux after 5 mins using FURA-2AM in presence of glycine; assay type: functional; outline: as §2
[6] = system: Vesicular stomatitis virus; test: Antiviral activity against VSV in HeLa cells assessed as inhibition of viral replication; assay type: functional, organism-based; outline: as §1
[7] = system: Vesicular stomatitis virus; test: Antiviral activity against VSV in human HEL cells assessed as viability by MTS based microscopy; assay type: functional, organism-based; outline: as §1
[8] = Selectivity index, ratio of cytotoxicity for HeLa cells to ratio of EC50 for Vesicular stomatitis virus; assay type: toxicity, cell-based; settings: human, read-out: Selectivity Index; outline: as §1
Trypanosoma brucei [9] = test: Ratio of compound IC90 to rimantadine IC90 for bloodstream form of Trypanosoma brucei 427; assay type: functional
Influenza B virus = test: Antiinfluenza activity against Influenza B virus (B/Hong Kong/05/1972) assessed as inhibition of viral replication; assay type: functional; outline: as §1
H3N2 subtype = test: Antiinfluenza activity against Influenza A virus (A/Hong Kong/7/1987(H3N2)) assessed as inhibition of viral replication; assay type: functional, organism-based; outline: as §1
Influenza A virus = test: Antiinfluenza activity against Influenza A virus (A/Puerto Rico/8/1934(H1N1)) assessed as inhibition of viral replication; assay type: functional, organism-based; outline: as §1

| Structure (SMILES) | Activity (Reovirus sp.) | Activity (Sindbis virus) | Activity [1] | Activity (Punta Toro virus) | IC50 [2] | Activity (Human alphaherpesvirus 1) | Activity (Human alphaherpesvirus 2) | Activity (Vaccinia virus) | IC50 (Trypanosoma brucei [3]) | IC90 (Trypanosoma brucei [3]) | inhibition [4] | Activity (Feline coronavirus) | Activity (Coxsackievirus B4) | Activity (Human respirovirus 3) | IC50 [5] | other results |
| --- | --- | --- | --- | --- | --- | --- | --- | --- | --- | --- | --- | --- | --- | --- | --- | --- |
| CN(C)C12CC3CC(C)(CC(C1)c1ccccc13)C2 | inactive | inactive | inactive | inactive | 11.8 µM | inactive | inactive | inactive | 1.99 µM | 3.14 µM | inactive | inactive | inactive | inactive | 87 µM |  |
| C#CCN(CC#C)C12CC3CC(C)(CC(C1)c1ccccc13)C2 | inactive | inactive | inactive | inactive | > 200 µM | inactive | inactive | inactive | 13.4 µM | 21.6 µM |  | inactive | inactive | inactive | > 500 µM | EC50 [6]: 4 µM; Activity [7]: inactive; selectivity ratio [8]: 25 |
| CN(Cc1ccccc1)C12CC3CC(C)(CC(C1)c1ccccc13)C2 | inactive | inactive | inactive | inactive | > 200 µM | inactive | inactive | inactive | 5.25 µM | 10.8 µM |  | inactive | inactive | inactive | > 500 µM |  |
| CC12CC3CC(N)(CC(C1)c1ccccc13)C2 | inactive | inactive | inactive | inactive | 13.6 µM | inactive | inactive | inactive | 4.8 µM | 9.6 µM | inactive | inactive | inactive | inactive | 22 µM |  |
| CC12CC3CC(N4CCCCC4)(CC(C1)c1ccccc13)C2 | inactive | inactive | inactive | inactive | 101 µM | inactive | inactive | inactive |  |  |  | inactive | inactive | inactive | > 500 µM | EC50 [6]: 54 µM; Activity [7]: inactive |
| CNC12CC3CC(C)(CC(C1)c1ccccc13)C2 | inactive | inactive | inactive | inactive | 19.4 µM | inactive | inactive | inactive | 4.46 µM | 6.66 µM |  | inactive | inactive | inactive | 455 µM |  |
| CC12CC3CC(C)(C1)CC(N)(C3)C2 [MEMANTINE] |  |  |  |  |  |  |  |  |  | 21.4 µM |  |  |  |  |  |  |
| C#CCNC12CC3CC(C)(CC(C1)c1ccccc13)C2 | inactive | inactive | inactive | inactive | 27.5 µM | inactive | inactive | inactive | 1.99 µM | 3.14 µM |  | inactive | inactive | inactive | > 500 µM | Ratio (Trypanosoma brucei [9]): >4 |
| CC(N)C12CC3CC(CC(C3)C1)C2 (centres undefined) [RIMANTADINE] |  |  |  |  |  |  |  |  |  | 14 µM |  |  |  |  |  |  |
| CC12CC3CC(NCc4ccccc4)(CC(C1)c1ccccc13)C2 | inactive | inactive | inactive | inactive | > 200 µM | inactive | inactive | inactive | 3 µM | 6.55 µM | inactive | inactive | inactive | inactive | > 500 µM | Activity (Influenza B virus): inactive; Activity (H3N2 subtype): inactive; EC50 (Influenza A virus): 10 µM |
